From PubChem
Hits are enriched below; roughly 3.5% of the tested compounds scored in any of these assays.
PREPL inh: human PREPL enzyme inhibition; inhibition, % at 5.96 µM; hit rate 0.68% among 320,000; recombinant PREPL, fluorescence polarization activity-based probe; in the data active = inhibition above about 43%;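 note: 0% = enzyme with DMSO and 100% = wells lacking enzyme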
PAFAH1B2 inh: inhibitors of human PAFAH1B2; P68402; recombinant PAFAH1B2, FP-rhodamine activity probe, fluorescence polarization; inhibition, % at 3.39 µM; hit rate 1.2% among 340,000; AID 492953;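 active = inhibition above the mean of all tested compounds plus 3 SD, cut at about 24% in these data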;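 note: 0% = enzyme with DMSO and 100% = wells lacking PAFAH1B2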
Apaf1 inhib: blocks human Apaf-1 apoptosome activity; inhibition, % at 20 µM; reconstituted apoptosome caspase-3 activity, DEVD-Rh110 fluorescence; hit rate 0.71% among 330,000; O14727; active = inhibition of at least 40% at 20 µM;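 note: plate controls were DMSO wells for no effect and DEVD-CHO caspase inhibitor wells for full effect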
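Medium: Hepes buffer, pH 7.5 / System: biochemical Apaf-1 apoptosome reconstitution / Measured by: Rh110 fluorescence, excitation 480 nm, emission 540 nm / Times: compound with Apaf-1, dATP, procaspase-3 30 min, then 50 min reaction, room temperature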
pPAFAH inh: inhibitors of human plasma PAF acetylhydrolase (pPAFAH). Q13093. inhibition, % at 3.39 µM. recombinant pPAFAH, FP-rhodamine probe fluorescence polarization. AID 463082. hit rate 1.5% among 330,000;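 active = inhibition above the mean inhibition across the screen plus 3 SD, cut at about 25% in these data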;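 note: inhibitors block binding of the rhodamine activity-based probe so polarization drops; 0% = enzyme with DMSO and 100% = wells lacking pPAFAH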
PAFAH2 FP inh: PAFAH2 (human) inhibition; Q99487; AID 492956; hit rate 0.99% among 340,000; inhibition, % at 3.39 µM; recombinant PAFAH2, FP-rhodamine activity probe, fluorescence polarization;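 active = inhibition above the mean over all tested compounds plus 3 SD, cut at about 30% in these data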;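 note: inhibitors block probe labeling of enzyme so polarization drops; 0% = enzyme with DMSO and 100% = wells lacking PAFAH2 protein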
PAFAH1B3 FP inh: blocks human PAF acetylhydrolase 1B catalytic subunit 3; Q15102; recombinant PAFAH1B3, FP-rhodamine probe, fluorescence polarization; inhibition, % at 3.39 µM; hit rate 0.28% among 340,000;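 active = inhibition above the screen-wide average of all tested compounds plus 3 SD, cut at about 25% in these data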;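 note: 0% = enzyme with DMSO only and 100% = wells lacking PAFAH1B3 protein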
An asterisk follows results filed as active.

For CCc1ccc(C(CC(=O)c2ccc(Cl)cc2)C(=O)O)cc1 (centres undefined) the results were PREPL inh -8, PAFAH1B2 inh 2, Apaf1 inhib 6, pPAFAH inh -3, PAFAH2 FP inh 6 and PAFAH1B3 FP inh 6.
`CC(C)C[C@@H](CN1CCC[C@@H]1CN1C(=O)C(=O)NC[C@@H]1Cc1ccccc1)N1C[C@H](Cc2ccccc2)N(CC2CCCCCC2)C(=O)C1=O` gave PAFAH1B2 inh 3, PAFAH2 FP inh 10 and PAFAH1B3 FP inh -31.
Screening Cc1ccc(CSc2nnc(SCC(=O)N/N=C/C=C/c3ccco3)s2)cc1 returned PREPL inh -3, PAFAH1B2 inh -1, Apaf1 inhib 2, pPAFAH inh 16, PAFAH2 FP inh 0 and PAFAH1B3 FP inh 8.
Screening CCc1nnc(NC(=O)C23CC4CC(CC(C4)C2)C3)s1 returned PREPL inh 4, PAFAH1B2 inh 30*, Apaf1 inhib 9, pPAFAH inh 5, PAFAH2 FP inh 9 and PAFAH1B3 FP inh 6.
Screening Cc1cccc(NS(=O)(=O)c2cccc(C(=O)NCC(c3ccco3)N3CCCCC3)c2)c1 (centres undefined) returned PREPL inh -12, PAFAH1B2 inh 0, Apaf1 inhib 13, pPAFAH inh 33*, PAFAH2 FP inh -3 and PAFAH1B3 FP inh -4.
For O=S(=O)(NCC(Nc1ccccc1)c1ccccc1)c1ccc(Cl)cc1 (centres undefined) the results were PREPL inh 8, PAFAH1B2 inh 17, Apaf1 inhib -245, pPAFAH inh 10, PAFAH2 FP inh 13 and PAFAH1B3 FP inh 0.
`O=C(COC(=O)c1ccc(OC(F)F)cc1)NC(=O)NC1CCCC1` gave PREPL inh 22, PAFAH1B2 inh 3, Apaf1 inhib -1, pPAFAH inh 5, PAFAH2 FP inh 12 and PAFAH1B3 FP inh 2.
`O=C1CC2(CCN(C(=O)c3cccc(F)c3)CC2)Oc2ccccc21` gave PREPL inh 22, PAFAH1B2 inh 1, Apaf1 inhib 8, pPAFAH inh -2, PAFAH2 FP inh 4 and PAFAH1B3 FP inh -5.
O=C(NCC1CCCO1)c1cccc2c1C(=O)c1ccc(N3CCC(Cc4ccccc4)CC3)cc1S2(=O)=O (centres undefined) was read as PREPL inh 11, PAFAH1B2 inh -9, Apaf1 inhib 30, pPAFAH inh 33*, PAFAH2 FP inh -14 and PAFAH1B3 FP inh -1.
`N#CC1=C(N)SC(N)=C(C#N)C1c1ccoc1` gave PREPL inh 34, Apaf1 inhib 23 and pPAFAH inh 68*.
Screening Cc1ccc(C(c2nnnn2Cc2ccccc2)N2CCN(Cc3ccccc3)CC2)cc1 (centres undefined) returned PREPL inh -11, PAFAH1B2 inh 31*, Apaf1 inhib 19, pPAFAH inh -2, PAFAH2 FP inh 0 and PAFAH1B3 FP inh 1.
`O=C(Nc1ccc(N2CCOCC2)cc1)c1nc2ccccc2s1` gave PREPL inh -4, PAFAH1B2 inh 5, Apaf1 inhib -11, pPAFAH inh 0, PAFAH2 FP inh 8 and PAFAH1B3 FP inh 1.
`O=C(O)c1[nH]c2ccccc2c1NS(=O)(=O)c1ccc(F)cc1` gave PREPL inh -8, PAFAH1B2 inh 24*, Apaf1 inhib -3, pPAFAH inh 3, PAFAH2 FP inh 3 and PAFAH1B3 FP inh -1.
Screening Cc1ccccc1NC(=O)C1CC(=O)N(Cc2ccccc2)C1 (centres undefined) returned PREPL inh -3, PAFAH1B2 inh 2, Apaf1 inhib -14, pPAFAH inh 3, PAFAH2 FP inh -1 and PAFAH1B3 FP inh -4.
CNc1nc(Cl)c(SC)c(NCc2cccc(OC)c2)n1 was read as PREPL inh 0, PAFAH1B2 inh 4, Apaf1 inhib 8, pPAFAH inh 13, PAFAH2 FP inh 1 and PAFAH1B3 FP inh -6.
Cc1ccc(Nc2cc(C)nn2-c2nc(C)cc(=O)[nH]2)cc1 was read as PREPL inh 23, PAFAH1B2 inh -2, Apaf1 inhib 6, pPAFAH inh 30*, PAFAH2 FP inh 4 and PAFAH1B3 FP inh 3.
Screening CCc1n[nH]c(=S)n1/N=C/c1ccc(N(C)c2ccccc2)cc1 returned PREPL inh 23, PAFAH1B2 inh -6, Apaf1 inhib 16, pPAFAH inh 26*, PAFAH2 FP inh -1 and PAFAH1B3 FP inh 11.
Screening N#C/C(=C\c1ccc(O)c(O)c1)C(=O)NCCc1ccccc1 returned PREPL inh 25, PAFAH1B2 inh 64*, Apaf1 inhib -4, pPAFAH inh 27*, PAFAH2 FP inh 36* and PAFAH1B3 FP inh 15.
`NC(=S)n1[nH]c(-c2ccc([N+](=O)[O-])cc2)c(N=Nc2ccc(O)cc2)c1=O` gave PREPL inh 9, PAFAH1B2 inh 7, Apaf1 inhib 0, pPAFAH inh 32*, PAFAH2 FP inh 11 and PAFAH1B3 FP inh 11.
For COc1ccc(NC(=O)NCCN2CCN(c3cc(OC)ccc3OC)CC2)cc1 the results were PREPL inh 7, PAFAH1B2 inh 2, Apaf1 inhib -9, pPAFAH inh 2, PAFAH2 FP inh 7 and PAFAH1B3 FP inh 2.
Screening O=C(CSc1nc(=O)n(CCCN2CCOCC2)c2c1CCC2)Nc1cccc(F)c1 returned PREPL inh -5, PAFAH1B2 inh 5, Apaf1 inhib 3, pPAFAH inh 3, PAFAH2 FP inh -1 and PAFAH1B3 FP inh 6.
Cc1ccc(-c2ccc(/C=N/NC(N)=S)o2)cc1 was read as PREPL inh 28, PAFAH1B2 inh 5, Apaf1 inhib 25, pPAFAH inh 7, PAFAH2 FP inh 6 and PAFAH1B3 FP inh 11.
Screening C#CCOCCOCCOCCNc1nc(N2CCN(C(=O)CCCCCCCCCCNC(=O)[C@H](CCCCN)n3cc(C)nn3)CC2)nc(N2CCN(C(=O)CCCCCCCCCCNC(=O)[C@@H]([C@H](C)O)n3cc(C)nn3)CC2)n1 returned PREPL inh 36, PAFAH1B2 inh -10, Apaf1 inhib 54*, pPAFAH inh 1, PAFAH2 FP inh -5 and PAFAH1B3 FP inh 4.
CC(=O)N1CC(C)Oc2ccc(S(=O)(=O)Nc3ccc(Cl)cn3)cc21 (centres undefined) was read as PREPL inh -2, PAFAH1B2 inh 4, Apaf1 inhib -1, pPAFAH inh 2, PAFAH2 FP inh 0 and PAFAH1B3 FP inh 8.
CCOc1cc(C(=O)NC(C)CCc2ccccc2)cc(OCC)c1OCC (centres undefined) was read as PREPL inh 1, PAFAH1B2 inh 3, Apaf1 inhib 12, pPAFAH inh 4, PAFAH2 FP inh -8 and PAFAH1B3 FP inh 5.
Screening COc1ccccc1Nc1nc(-c2ccc3c(c2)NC(=O)CO3)cs1 returned PREPL inh 14, PAFAH1B2 inh 0, Apaf1 inhib 18, pPAFAH inh 21, PAFAH2 FP inh -2 and PAFAH1B3 FP inh 20.
